Consider two compounds from ChEMBL document CHEMBL1765036, “Small-molecule ligands of methyl-lysine binding proteins” (J Med Chem, 2011).

Experiment [1] has as its target T1, Chromobox protein homolog 7 (Homo sapiens, UniProt O95931).
T1 sequence (O95931 whole entry): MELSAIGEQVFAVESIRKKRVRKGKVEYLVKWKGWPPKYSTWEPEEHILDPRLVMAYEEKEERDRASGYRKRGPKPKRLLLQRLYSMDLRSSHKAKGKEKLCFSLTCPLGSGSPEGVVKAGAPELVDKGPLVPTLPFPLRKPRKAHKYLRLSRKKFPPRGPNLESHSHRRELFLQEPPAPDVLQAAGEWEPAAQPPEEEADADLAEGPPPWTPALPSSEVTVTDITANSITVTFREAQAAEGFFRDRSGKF
As to the kind of experiment: Binding affinity to CBX7 by chemiluminescent assay. Summed up:
(§1)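 AlphaScreen bead-based chemiluminescent proximity assay measuring antagonism of methylated histone peptide binding to the MBT/methyl-lysine reader domain. The peptide is H3K9Me1, the same one used as FAM-labelled probe (H3 residues 1-15, monomethyl K9) in the FP assay. A separate counterscreen was run for compound interference with the assay signal.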

The next experiment has as its target PHD finger protein 13 (Homo sapiens, UniProt Q86YI8). Nature of the experiment: Binding affinity to PHF13 by chemiluminescent assay. In a few lines:
as §1

Experiment [2] concerns the target MBT domain-containing protein 1 (Homo sapiens, UniProt Q05BQ5). Nature of the experiment: Binding affinity to MBTD1 by chemiluminescent assay. Summed up:
as §1

The target of experiment [3] is T2, Lethal(3)malignant brain tumor-like protein 3 (Homo sapiens, UniProt Q96JM7).
T2 sequence (Q96JM7 whole entry): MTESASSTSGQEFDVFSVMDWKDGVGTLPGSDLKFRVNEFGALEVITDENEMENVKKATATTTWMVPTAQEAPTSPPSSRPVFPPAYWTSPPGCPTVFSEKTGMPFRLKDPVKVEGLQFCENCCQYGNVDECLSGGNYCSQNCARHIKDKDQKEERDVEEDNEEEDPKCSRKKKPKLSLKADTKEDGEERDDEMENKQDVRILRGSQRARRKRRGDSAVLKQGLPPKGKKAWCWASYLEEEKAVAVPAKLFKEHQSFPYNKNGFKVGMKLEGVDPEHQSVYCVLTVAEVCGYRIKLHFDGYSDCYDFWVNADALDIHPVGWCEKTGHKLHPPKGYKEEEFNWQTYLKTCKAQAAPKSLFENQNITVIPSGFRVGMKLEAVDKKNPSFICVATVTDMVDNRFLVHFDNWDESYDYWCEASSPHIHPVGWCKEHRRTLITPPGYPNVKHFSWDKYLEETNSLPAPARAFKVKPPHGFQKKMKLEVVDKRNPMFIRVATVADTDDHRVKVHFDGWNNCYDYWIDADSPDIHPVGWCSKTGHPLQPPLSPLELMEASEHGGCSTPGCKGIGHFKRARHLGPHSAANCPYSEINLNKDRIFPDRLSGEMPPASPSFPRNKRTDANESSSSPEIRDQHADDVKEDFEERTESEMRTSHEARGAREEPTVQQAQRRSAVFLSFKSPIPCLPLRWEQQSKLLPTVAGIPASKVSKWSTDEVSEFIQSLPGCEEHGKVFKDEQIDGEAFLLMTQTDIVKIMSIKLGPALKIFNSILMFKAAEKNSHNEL
As to the kind of experiment: Binding affinity to L3MBTL3 by chemiluminescent assay. Summed up:
as §1

Experiment [4] deals with T3, Lethal(3)malignant brain tumor-like protein 4 (Homo sapiens, UniProt Q8NA19).
T3 sequence (Q8NA19 whole entry): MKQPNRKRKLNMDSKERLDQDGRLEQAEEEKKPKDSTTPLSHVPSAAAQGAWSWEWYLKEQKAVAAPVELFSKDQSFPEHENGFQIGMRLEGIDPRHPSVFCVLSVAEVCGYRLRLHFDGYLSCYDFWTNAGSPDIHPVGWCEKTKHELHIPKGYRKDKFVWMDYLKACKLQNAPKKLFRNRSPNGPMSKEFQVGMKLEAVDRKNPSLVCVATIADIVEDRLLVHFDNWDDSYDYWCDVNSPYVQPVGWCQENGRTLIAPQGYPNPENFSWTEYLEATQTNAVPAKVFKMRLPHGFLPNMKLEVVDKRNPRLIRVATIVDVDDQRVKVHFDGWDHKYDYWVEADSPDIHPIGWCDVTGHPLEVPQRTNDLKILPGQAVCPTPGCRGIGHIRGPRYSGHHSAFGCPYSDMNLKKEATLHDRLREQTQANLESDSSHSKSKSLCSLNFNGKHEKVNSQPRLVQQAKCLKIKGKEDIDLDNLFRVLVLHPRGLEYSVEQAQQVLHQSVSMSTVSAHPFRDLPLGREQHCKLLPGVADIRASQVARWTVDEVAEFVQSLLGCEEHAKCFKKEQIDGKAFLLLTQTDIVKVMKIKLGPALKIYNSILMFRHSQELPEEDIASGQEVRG
Nature of the experiment: Binding affinity to L3MBTL4 by chemiluminescent assay. Summed up: as §1

Experiment [5] deals with T4, Scm-like with four MBT domains protein 1 (Homo sapiens, UniProt Q9UHJ3).
T4 sequence (Q9UHJ3 whole entry): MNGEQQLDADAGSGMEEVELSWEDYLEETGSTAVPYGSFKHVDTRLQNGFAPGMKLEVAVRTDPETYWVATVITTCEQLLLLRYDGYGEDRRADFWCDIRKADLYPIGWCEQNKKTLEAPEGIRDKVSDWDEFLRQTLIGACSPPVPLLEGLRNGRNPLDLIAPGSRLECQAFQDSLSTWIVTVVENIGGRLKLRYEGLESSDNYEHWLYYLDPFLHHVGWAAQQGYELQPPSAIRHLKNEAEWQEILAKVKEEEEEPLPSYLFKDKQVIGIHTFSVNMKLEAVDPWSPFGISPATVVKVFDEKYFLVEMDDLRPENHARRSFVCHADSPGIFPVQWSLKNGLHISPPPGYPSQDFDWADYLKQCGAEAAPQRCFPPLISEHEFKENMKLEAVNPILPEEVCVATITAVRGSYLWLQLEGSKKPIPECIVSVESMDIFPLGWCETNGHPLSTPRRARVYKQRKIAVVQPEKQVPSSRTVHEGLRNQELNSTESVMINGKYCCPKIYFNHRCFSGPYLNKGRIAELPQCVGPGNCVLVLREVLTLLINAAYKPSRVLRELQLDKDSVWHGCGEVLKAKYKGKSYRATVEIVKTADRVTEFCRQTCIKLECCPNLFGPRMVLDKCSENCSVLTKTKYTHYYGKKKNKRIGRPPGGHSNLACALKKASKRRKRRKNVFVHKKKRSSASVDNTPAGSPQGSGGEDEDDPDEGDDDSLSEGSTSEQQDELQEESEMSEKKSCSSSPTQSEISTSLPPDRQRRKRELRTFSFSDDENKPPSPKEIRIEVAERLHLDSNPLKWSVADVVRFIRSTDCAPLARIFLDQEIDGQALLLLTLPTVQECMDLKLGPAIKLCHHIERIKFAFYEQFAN
Nature of the experiment: Binding affinity to human SFMBT by chemiluminescent assay. Summed up: as §1

Chain of MBT domain-containing protein 1 (Q05BQ5 whole entry, the tested form may be a part): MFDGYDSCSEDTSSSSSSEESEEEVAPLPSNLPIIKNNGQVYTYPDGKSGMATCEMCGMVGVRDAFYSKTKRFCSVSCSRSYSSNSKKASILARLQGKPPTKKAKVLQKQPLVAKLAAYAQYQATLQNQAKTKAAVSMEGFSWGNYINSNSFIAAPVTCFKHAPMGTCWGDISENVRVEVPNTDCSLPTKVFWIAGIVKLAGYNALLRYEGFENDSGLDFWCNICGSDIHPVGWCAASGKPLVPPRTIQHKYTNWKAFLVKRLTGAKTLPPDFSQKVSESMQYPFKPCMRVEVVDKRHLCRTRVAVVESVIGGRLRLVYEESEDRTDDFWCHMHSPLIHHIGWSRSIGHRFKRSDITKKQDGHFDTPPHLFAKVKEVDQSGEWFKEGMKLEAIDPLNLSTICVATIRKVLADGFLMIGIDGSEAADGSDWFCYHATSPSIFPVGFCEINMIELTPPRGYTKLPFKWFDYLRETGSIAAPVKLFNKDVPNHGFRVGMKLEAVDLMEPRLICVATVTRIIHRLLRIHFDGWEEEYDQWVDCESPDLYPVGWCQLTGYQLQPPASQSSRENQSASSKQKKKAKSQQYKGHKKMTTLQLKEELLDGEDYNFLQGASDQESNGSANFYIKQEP
Chain of PHD finger protein 13 (Q86YI8 whole entry): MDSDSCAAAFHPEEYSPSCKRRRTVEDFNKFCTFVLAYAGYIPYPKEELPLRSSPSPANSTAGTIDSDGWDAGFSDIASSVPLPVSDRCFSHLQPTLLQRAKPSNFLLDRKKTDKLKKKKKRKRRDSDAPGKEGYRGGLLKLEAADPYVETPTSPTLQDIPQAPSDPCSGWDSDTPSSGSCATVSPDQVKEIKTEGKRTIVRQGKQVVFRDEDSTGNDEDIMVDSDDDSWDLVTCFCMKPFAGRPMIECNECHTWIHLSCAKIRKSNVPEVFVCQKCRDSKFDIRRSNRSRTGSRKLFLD

As for `O=C(NCCCCCN1CCCC1)c1cncc(Br)c1`, the half-inhibitory concentration (IC50) result in experiment [1] was “Not Active”; on PHD finger protein 13 (read-out: IC50) it was 48 µM; in experiment [2], “Not Active”; in experiment [3], 28 µM; in experiment [4] it was “Not Active”; in experiment [5], “Not Active”.

For `O=C(c1cncc(Br)c1)N1CCC(N2CCCC2)CC1`, the IC50 entry in experiment [1] was “Not Active”; at PHD finger protein 13, “Not Active”; in experiment [2] it was “Not Active”; in experiment [3], 35 µM; in experiment [4] (read-out: IC50), 69 µM; in experiment [5] it was “Not Active”.
